From ChEMBL document CHEMBL2346655, “Synthesis and in vitro biological evaluation of 2,6,9-trisubstituted purines targeting multiple cyclin-dependent kinases” (Eur J Med Chem, 2013)
Calls of active or inactive are those of the source. No cut-off for these calls is given here.

Tests used:
[1] = biological target: T1, CDK9/cyclin T1 (Homo sapiens) (UniProt O60563+P50750); test: Inhibition of CDK9/CyclinT1 in human HCT116 cells assessed as decrease in Mdm2 expression at 1 to 5 uM after 24 hrs by immunoblotting analysis; format: cell-based; details: HCT-116
How it was run: (§1)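 Immunoblot: cells lysed by harvesting in Laemmli sample buffer, proteins run on SDS-PAGE, electroblotted to nitrocellulose, blocked, primary antibodies overnight, peroxidase-conjugated secondaries, ECL detection by CCD camera. Antibodies included anti-phospho RNA polymerase II (S2), anti-RNA polymerase II (ARNA-3), anti-p53 (DO-1), anti-p21waf1 (118), anti-PCNA.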

HCT-116 [2] = test: Cell cycle arrest in human HCT116 cells assessed as accumulation at subG1 phase at 5 uM after 24 hrs by propidium iodide staining-based flow cytometric analysis (reference value: 1.4%); format: functional
How it was run: (§2)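 Sub-confluent cells treated at several concentrations for 24 h, then pulsed with 10 μM BrdU for 30 min at 37 °C before harvest. Cells were PBS-washed, fixed in 70% ethanol, denatured in 2 M HCl and neutralized. Stained with fluorescein anti-BrdU and propidium iodide; DNA content read by flow cytometry with 488 nm excitation.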

HCT-116 [3] = test: Ratio of roscovitine IC50 to compound IC50 for human HCT116 cells; format: functional
How it was run: (§3)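 Cytotoxicity IC50s underlying the ratio: cells treated in triplicate with three-fold compound dilutions for 72 h, then Calcein AM added and live-cell fluorescence read at 485/538 nm (ex/em).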

HCT-116 [4] = test: Cell cycle arrest in human HCT116 cells assessed as accumulation at S phase at 1 uM after 24 hrs by propidium iodide staining-based flow cytometric analysis (reference value: 31.6%); format: functional; how it was run: as §2
K562 [5] = test: Induction of apoptosis in human K562 cells assessed as PARP cleavage up to 5 uM after 24 hrs by immunoblotting analysis; format: functional, cell-based
How it was run: (§4)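 Cells were treated for 24 h, harvested directly into Laemmli sample buffer, and run on SDS-PAGE. Proteins were blotted to nitrocellulose, blocked, probed overnight with primary antibodies, then with peroxidase-linked secondaries. Bands were detected by ECL with a CCD camera. PCNA and tubulin served as loading references.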

HCT-116 [6] = test: Cell cycle arrest in human HCT116 cells assessed as accumulation at subG1 phase at 1 uM after 24 hrs by propidium iodide staining-based flow cytometric analysis (reference value: 1.4%); format: functional; how it was run: as §2
HCT-116 [7] = test: Cell cycle arrest in human HCT116 cells assessed as accumulation at S phase after 24 hrs by BrdU incorporation assay; format: functional, cell-based
How it was run: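 Sub-confluent cells were exposed to compound for 24 h, then pulse-labeled with 10 μM BrdU for 30 min at 37 °C. After ethanol (70%) fixation and 2 M HCl denaturation, cells were stained with fluorescein anti-BrdU antibody plus propidium iodide. The BrdU-positive S-phase fraction was quantified by flow cytometry (488 nm laser).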

HCT-116 [8] = test: Induction of apoptosis in human HCT116 cells assessed as PARP cleavage up to 5 uM after 24 hrs by immunoblotting analysis; format: functional, cell-based; how it was run: as §4
HOS [9] = test: Cytotoxicity against human HOS cells assessed as reduction in number of viable cells after 72 hrs by fluorescence assay; format: functional, cell-based
How it was run: (§5)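 Three-fold compound dilutions tested in triplicate on cultured cells for 72 h. Viable cells detected by adding Calcein AM and reading fluorescence at 485/538 nm (ex/em).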

HCT-116 [10] = test: Cell cycle arrest in human HCT116 cells assessed as accumulation at S phase at 0.2 uM after 24 hrs by propidium iodide staining-based flow cytometric analysis (reference value: 31.6%); format: functional; how it was run: as §2
K562 [11] = test: Cell cycle arrest in human K562 cells assessed as accumulation at S phase at 5 uM after 24 hrs by propidium iodide staining-based flow cytometric analysis (reference value: 38.8%); format: functional; how it was run: as §2
K562 [12] = test: Ratio of roscovitine IC50 to compound IC50 for human K562 cells; format: functional; how it was run: as §3
K562 [13] = test: Induction of apoptosis in human K562 cells assessed as change in PUMA level up to 5 uM after 24 hrs by immunoblotting analysis; format: functional, cell-based; how it was run: as §4
K562 [14] = test: Cell cycle arrest in human K562 cells assessed as accumulation at S phase at 0.2 uM after 24 hrs by propidium iodide staining-based flow cytometric analysis (reference value: 38.8%); format: functional; how it was run: as §2
HOS [15] = test: Ratio of roscovitine IC50 to compound IC50 for human HOS cells; format: functional; how it was run: as §3
G-361 = test: Cytotoxicity against human G361 cells assessed as reduction in number of viable cells after 72 hrs by fluorescence assay; format: functional, cell-based; details: G-361, 72 h; how it was run: as §5
K562 [16] = test: Induction of apoptosis in human K562 cells assessed as caspase-3/7 activation by fluorescence assay; format: functional, cell-based
How it was run: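 After 24 h treatment, cells were lysed on ice for 20 min in pH 7.4 HEPES/KCl/EDTA/EGTA/0.2% CHAPS buffer with protease inhibitors and cleared at 10,000 × g for 30 min at 4 °C. Protein was equalized, then incubated for 1 h with 100 μM Ac-DEVD-AMC in PIPES buffer pH 7.3 containing DTT. Fluorescence was read at 355/460 nm; 100 μM Ac-DEVD-CHO served as the negative control.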

[17] = biological target: T1, CDK9/cyclin T1 (Homo sapiens); test: Inhibition of CDK9/CyclinT1-mediated phosphorylation of RNA polymerase 2 at Ser2 in human HCT116 cells up to 25 uM after 24 hrs by immunoblotting analysis; format: cell-based; details: HCT-116; how it was run: as §1
[18] = biological target: Cyclin-dependent kinase 7/ cyclin H (Homo sapiens) (UniProt P51946+P50613); test: Inhibition of CDK7/CyclinH/MAT1-mediated phosphorylation of RNA polymerase 2 at Ser5 in human K562 cells up to 25 uM after 24 hrs by immunoblotting analysis; format: cell-based
[19] = biological target: T1, CDK9/cyclin T1 (Homo sapiens); test: Inhibition of CDK9/CyclinT1 in human ARN8 cells assessed as increase in p53-dependent transcriptional activity after 24 hrs by beta-galactosidase reporter gene assay; format: cell-based
How it was run: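 Arn-8 human melanoma cells stably carrying p53-responsive pRGCΔfoslacZ reporter; 24 h compound exposure, then permeabilized with 0.3% Triton X-100 for 15 min. 4-Methylumbelliferon-β-D-galactopyranoside added (80 μM final); fluorescence read at 355/460 nm (ex/em) after 1 h as β-galactosidase activity.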

K562 [20] = test: Cell cycle arrest in human K562 cells assessed as accumulation at subG1 phase at 5 uM after 24 hrs by propidium iodide staining-based flow cytometric analysis (reference value: 2.4%); format: functional; how it was run: as §2
K562 [21] = test: Cell cycle arrest in human K562 cells assessed as accumulation at S phase at 1 uM after 24 hrs by propidium iodide staining-based flow cytometric analysis (reference value: 38.8%); format: functional; how it was run: as §2
K562 [22] = test: Cell cycle arrest in human K562 cells assessed as accumulation at subG1 phase at 1 uM after 24 hrs by propidium iodide staining-based flow cytometric analysis (reference value: 2.4%); format: functional; how it was run: as §2
[23] = biological target: Cyclin-dependent kinase 7/ cyclin H (Homo sapiens, UniProt P50613); test: Inhibition of CDK7/CyclinH/MAT1 (unknown origin) using (YSPTSPS)2KK as substrate; format: protein-complex assay
How it was run: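 Buffer was 60 mM HEPES-NaOH pH 7.5, 3 mM MgCl2, 3 mM MnCl2, vanadate, DTT and PEG. Reactions were stopped with H3PO4 and spotted on P-81 paper, which was then washed. Radioactivity was imaged; IC50 taken from dose–response curves.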

[24] = biological target: T1, CDK9/cyclin T1 (Homo sapiens); test: Inhibition of CDK9/CyclinT1 in human HCT116 cells assessed as increase in p21 expression at 1 to 5 uM after 24 hrs by immunoblotting analysis; format: cell-based; details: HCT-116; how it was run: as §1

Cyclin-dependent kinase 7/ cyclin H, sequence (P51946 whole entry): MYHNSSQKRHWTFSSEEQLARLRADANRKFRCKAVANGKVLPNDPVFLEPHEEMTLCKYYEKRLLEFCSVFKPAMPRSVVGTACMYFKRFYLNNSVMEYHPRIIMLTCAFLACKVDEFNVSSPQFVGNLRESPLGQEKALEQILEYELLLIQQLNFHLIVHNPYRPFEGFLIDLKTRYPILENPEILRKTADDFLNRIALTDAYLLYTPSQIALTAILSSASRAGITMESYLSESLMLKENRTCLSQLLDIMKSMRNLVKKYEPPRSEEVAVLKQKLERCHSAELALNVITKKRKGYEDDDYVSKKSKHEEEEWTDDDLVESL
Cyclin-dependent kinase 7/ cyclin H, sequence (P50613 whole entry): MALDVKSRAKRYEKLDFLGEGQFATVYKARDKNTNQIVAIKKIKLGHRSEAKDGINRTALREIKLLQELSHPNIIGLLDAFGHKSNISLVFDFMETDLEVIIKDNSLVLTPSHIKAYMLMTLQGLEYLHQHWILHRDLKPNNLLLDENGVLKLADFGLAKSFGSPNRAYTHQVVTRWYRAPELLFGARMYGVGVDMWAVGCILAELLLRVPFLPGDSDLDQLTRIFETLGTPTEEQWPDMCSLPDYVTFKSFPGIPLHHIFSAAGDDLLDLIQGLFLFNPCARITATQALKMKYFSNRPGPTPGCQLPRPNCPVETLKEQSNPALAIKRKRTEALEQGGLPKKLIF

inhibition [1]: Active
inhibition [17]: Active
inhibition [18]: Active
inhibition [19]: Dose-dependent effect
IC50 [23]: 97 nM
inhibition [24]: Active
SMILES: CC[C@@H](Nc1nc(NCc2cc(Cl)ccc2O)c2ncn(C(C)C)c2n1)C(C)O (mixture of isomers)
Activity (HCT-116 [2]): 4.6%
Ratio IC50 (HCT-116 [3]): >9
Activity (HCT-116 [4]): 28.8%
Activity (K562 [5]): Active
Activity (HCT-116 [6]): 3.3%
Activity (HCT-116 [7]): Dose-dependent effect
Activity (HCT-116 [8]): Active
IC50 (HOS [9]): 2700 nM
Activity (HCT-116 [10]): 31.1%
Activity (K562 [11]): 27.8%
Ratio IC50 (K562 [12]): >9
Activity (K562 [13]): inactive
Activity (K562 [14]): 38.5%
Ratio IC50 (HOS [15]): >9
IC50 (G-361): 2300 nM
Activity (K562 [16]): Dose-dependent effect
Activity (K562 [20]): 10.9%
Activity (K562 [21]): 39.8%
Activity (K562 [22]): 3.3%
